The source made the active and inactive calls. The rule behind the calls is not given here.
Columns and labels:
[1] = molecular target: T1, Proprotein convertase subtilisin/kexin type 9 (Homo sapiens, UniProt Q8NBP7); assay: Modulation of PCSK9 in human HepG2 cells assessed as reduction in PCSK9 expression at 10 to 100 nM incubated for 24 hrs prior to compound washout followed by compound addition and measured after 24 hrs by ELISA; assay type: cell-based; conditions: filed as modulator, dose 10-100 nM, time 48.0 hrs
How it was run: (§1)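 HepG2 cells grown to 90% confluence, plated at 1X105 cells/well and left overnight. Medium then replaced with compound- or vehicle (DMSO)-containing dose medium, refreshed at 24 h, collected after a further 24 h. Secreted PCSK9 measured by sandwich ELISA with TMB read-out at 450 nm. Values normalized to DMSO group, mean of n = 3 ± SD.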

HepG2 = assay: Cytotoxicity against human HepG2 cells assessed as reduction in cell viability at <=10 uM by MTT assay; assay type: cell-based
[2] = molecular target: T1, Proprotein convertase subtilisin/kexin type 9; assay: Modulation of PCSK9 in human HepG2 cells assessed as reduction in PCSK9 expression incubated for 24 hrs prior to compound washout followed by compound addition and measured after 24 hrs by ELISA; assay type: cell-based
How it was run: (§2)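 HepG2 cells grown to 90% confluence and plated at 1X105 cells/well, then left to settle overnight. Medium replaced with dose medium containing compound or DMSO vehicle for 24 h, refreshed with the same medium, then incubated 24 h more. Medium collected after centrifugation. PCSK9 measured by sandwich ELISA with TMB read-out at 450 nm. Values normalized to vehicle, mean of n = 3.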

[3] = Intrinsic clearance in mouse liver microsomes measured after 60 mins in presence of NADPH by LC-MS/MS analysis; assay type: ADME, Microsome; conditions: for microsomal intrinsic clearance: microsomes, 1 h
[4] = Intrinsic clearance in rat liver microsomes measured after 60 mins in presence of NADPH by LC-MS/MS analysis; assay type: ADME, Microsome; conditions: for Intrinsic clearance in rat liver microsomes: 1 h
[5] = molecular target: T1, Proprotein convertase subtilisin/kexin type 9; assay: Modulation of PCSK9 in human HepG2 cells assessed as reduction in PCSK9 expression at 10 nM incubated for 24 hrs prior to compound washout followed by compound addition and measured after 24 hrs by ELISA; assay type: cell-based; set-up: scale not given: the % may be the effect or the level left; conditions: time 48.0 hrs; how it was run: as §2
[6] = molecular target: T1, Proprotein convertase subtilisin/kexin type 9; assay: Modulation of PCSK9 in human HepG2 cells assessed as reduction in PCSK9 expression at 100 nM incubated for 24 hrs prior to compound washout followed by compound addition and measured after 24 hrs by ELISA; assay type: cell-based; set-up: scale not given: the % may be the effect or the level left; conditions: time 48.0 hrs; how it was run: as §2
[7] = Half life in mouse liver microsomes measured after 60 mins in presence of NADPH by LC-MS/MS analysis; assay type: ADME, Microsome; conditions: 1 h
[8] = Half life in rat liver microsomes measured after 60 mins in presence of NADPH by LC-MS/MS analysis; assay type: ADME, Microsome; conditions: 1 h
[9] = molecular target: T1, Proprotein convertase subtilisin/kexin type 9; assay: Modulation of PCSK9 in human HepG2 cells assessed as reduction in PCSK9 expression at 1 uM incubated for 24 hrs prior to compound washout followed by compound addition and measured after 24 hrs by ELISA; assay type: cell-based; set-up: scale not given: the % may be the effect or the level left; conditions: filed as modulator, time 48.0 hrs; how it was run: as §2
[10] = AUC (0 to infinity) in BTBR mouse at 6 mg/kg, ip administered as single dose by LC-MS/MS analysis; assay type: ADME, organism-based; set-up: time infinity, route intraperitoneal, dose 6 mg/kg; conditions: in vivo
How it was run: (§3)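 Mice given a single intraperitoneal dose of 6 mg/kg. Formulation: DMSO (10 %) and Tween 80 (10 %) in PBS (80 %). Plasma samples collected and analysed by LC-MS/MS. AUC is total exposure after the single dose, Cmax is maximum plasma concentration, and T1/2 is half-life.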

[11] = Cmax in BTBR mouse at 6 mg/kg, ip administered as single dose by LC-MS/MS analysis; assay type: ADME, organism-based; set-up: route intraperitoneal, dose 6 mg/kg; conditions: in vivo; how it was run: as §3
[12] = Half life in BTBR mouse at 6 mg/kg, ip administered as single dose by LC-MS/MS analysis; assay type: ADME, organism-based; conditions: in vivo; how it was run: as §3
[13] = Half life in human liver microsomes measured after 60 mins in presence of NADPH by LC-MS/MS analysis; assay type: ADME, Microsome; conditions: 1 h
[14] = Intrinsic clearance in human liver microsomes measured after 60 mins in presence of NADPH by LC-MS/MS analysis; assay type: ADME, Microsome; conditions: 1 h
[15] = molecular target: T1, Proprotein convertase subtilisin/kexin type 9; assay: Modulation of PCSK9 in human HepG2 cells assessed as reduction in PCSK9 expression at 1 to 10 uM incubated for 24 hrs prior to compound washout followed by compound addition and measured after 24 hrs by ELISA; assay type: cell-based; conditions: filed as modulator, dose 1-10 µM, time 48.0 hrs; how it was run: as §1
[16] = liver microsomes, read-out: CLH

T1 sequence (Q8NBP7 31-152 limits assumed): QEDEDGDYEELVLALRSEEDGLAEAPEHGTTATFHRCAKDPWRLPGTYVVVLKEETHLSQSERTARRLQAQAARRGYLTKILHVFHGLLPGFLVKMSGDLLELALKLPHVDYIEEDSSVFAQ
T1 sequence (Q8NBP7 153-692 limits assumed): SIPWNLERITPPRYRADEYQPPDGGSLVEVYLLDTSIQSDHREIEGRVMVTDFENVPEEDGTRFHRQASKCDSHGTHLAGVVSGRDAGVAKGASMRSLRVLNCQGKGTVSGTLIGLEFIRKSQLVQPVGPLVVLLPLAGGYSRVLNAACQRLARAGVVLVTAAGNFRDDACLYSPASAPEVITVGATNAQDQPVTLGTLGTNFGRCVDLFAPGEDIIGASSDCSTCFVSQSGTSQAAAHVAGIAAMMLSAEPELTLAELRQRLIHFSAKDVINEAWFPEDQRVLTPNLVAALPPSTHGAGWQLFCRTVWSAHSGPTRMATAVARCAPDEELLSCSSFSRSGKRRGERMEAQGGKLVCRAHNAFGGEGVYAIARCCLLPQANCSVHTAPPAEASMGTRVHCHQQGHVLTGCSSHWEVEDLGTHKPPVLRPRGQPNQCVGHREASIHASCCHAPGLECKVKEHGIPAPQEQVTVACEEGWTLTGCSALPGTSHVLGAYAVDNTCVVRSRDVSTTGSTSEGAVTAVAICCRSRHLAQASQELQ

SMILES: Cn1c(C(=O)c2c[nH]c3ccccc23)nc2ccc(F)cc21
- Activity [1]: Active
- Activity (HepG2): Non-Toxic

SMILES: Cn1c(C(=O)c2cn(S(=O)(=O)CCN3CCOCC3)c3c(F)cccc23)nc2ccc(F)cc21
- EC50 [2]: 0.69 nM
- Activity (HepG2): Non-Toxic

SMILES: Fc1ccc2nc(Cc3c[nH]c4c(F)cccc34)n(Cc3ccccc3)c2c1
- Activity (HepG2): Non-Toxic

SMILES: Cn1c(C(=O)c2c[nH]c3c(F)cccc23)nc2ccc(F)cc21
- microsomal CLint [3, 16]: 41.7 µL/min/mg
- microsomal CLint [4, 16]: 23 µL/min/mg
- Activity [5]: 35%
- Activity [6]: 12.5%
- EC50 [2]: 0.15 nM
- Activity (HepG2): Non-Toxic

SMILES: Cn1c(C(=O)c2c[nH]c3c(F)cccc23)nc2cc(F)ccc21
- Activity [5]: 34.4%
- Activity [6]: 11.9%
- Activity (HepG2): Non-Toxic

SMILES: O=C(c1cc2cc(F)ccc2[nH]1)c1c[nH]c2c(F)cccc12
- t1/2 [7]: 40.1 min
- microsomal intrinsic clearance [3]: 34.6 µL/min/mg
- t1/2 [8]: 76.9 min
- Intrinsic clearance in rat liver microsomes [4]: 18.1 µL/min/mg
- Activity [9]: Active
- AUC(0-inf) [10]: 610 ng·h/mL
- Cmax [11]: 323 ng/mL
- half-life [12]: 78.6 min
- Activity (HepG2): Non-Toxic

SMILES: Fc1ccc2nc(Cc3c[nH]c4c(F)cccc34)n(CCc3ccccc3)c2c1
- Activity (HepG2): Non-Toxic

SMILES: [2H]C([2H])(c1nc2cc(F)ccc2[nH]1)c1c[nH]c2c(F)cccc12
- t1/2 [7]: 16.3 min
- microsomal intrinsic clearance [3]: 85.2 µL/min/mg
- t1/2 [8]: 23.5 min
- Intrinsic clearance in rat liver microsomes [4]: 59.1 µL/min/mg
- Activity (HepG2): Non-Toxic

SMILES: Cn1c(C(=O)c2cn(CCCCN3CCOCC3)c3c(F)cccc23)nc2ccc(F)cc21
- EC50 [2]: 88 nM
- Activity (HepG2): Non-Toxic

SMILES: Cn1c(C(=O)c2c[nH]c3cc(F)ccc23)nc2ccc(F)cc21
- Activity (HepG2): Non-Toxic

SMILES: Cn1c(C(=O)c2c[nH]c3cccc(F)c23)nc2ccc(F)cc21
- Activity (HepG2): Non-Toxic

SMILES: O=C(c1nc2ccccc2[nH]1)c1c[nH]c2ccccc12
- t1/2 [7]: 25.8 min
- microsomal intrinsic clearance [3]: 54.6 µL/min/mg
- t1/2 [8]: 42.4 min
- Intrinsic clearance in rat liver microsomes [4]: 33.1 µL/min/mg
- Activity (HepG2): Non-Toxic

SMILES: OCCn1c(Cc2c[nH]c3c(F)cccc23)nc2ccc(F)cc21
- Activity (HepG2): Non-Toxic

SMILES: CC(C)(C)Cn1c(Cc2c[nH]c3c(F)cccc23)nc2ccc(F)cc21
- Activity (HepG2): Non-Toxic

SMILES: Fc1ccc2nc(Cc3c[nH]c4c(F)cccc34)n(Cc3ccncc3)c2c1
- Activity (HepG2): Non-Toxic

SMILES: Fc1ccc2[nH]c(Cc3c[nH]c4c(F)cccc34)cc2c1
- t1/2 [13]: 63.9 min
- CLH [14]: 23 µL/min/mg
- t1/2 [7]: 16.5 min
- microsomal intrinsic clearance [3]: 83.9 µL/min/mg
- t1/2 [8]: 23.2 min
- Intrinsic clearance in rat liver microsomes [4]: 60.7 µL/min/mg
- Activity [9]: Active

SMILES: Cn1c(C(=O)c2c[nH]c3ccc(F)cc23)nc2ccc(F)cc21
- Activity (HepG2): Non-Toxic

SMILES: O=C(c1nc2c(F)cccc2[nH]1)c1c[nH]c2c(F)cccc12
- Activity (HepG2): Non-Toxic

SMILES: Cn1c(C(=O)c2cn(CCCN3CCOCC3)c3c(F)cccc23)nc2ccc(F)cc21
- EC50 [2]: 39.9 nM
- Activity (HepG2): Non-Toxic

SMILES: CC(C)Cn1c(Cc2c[nH]c3c(F)cccc23)nc2ccc(F)cc21
- Activity (HepG2): Non-Toxic

SMILES: Cn1c(C(=O)c2cn(CCN3CCOCC3)c3c(F)cccc23)nc2ccc(F)cc21
- EC50 [2]: 11 nM
- Activity (HepG2): Non-Toxic

SMILES: Cn1c(C(=O)c2c[nH]c3c(F)cccc23)nc2c(F)cccc21
- Activity [1]: Active
- Activity (HepG2): Non-Toxic

SMILES: O=C(c1nc2ccccc2[nH]1)c1c[nH]c2c(F)cccc12
- Activity (HepG2): Non-Toxic

SMILES: Cn1c(C(=O)c2cn(S(=O)(=O)CCN3CCNCC3)c3c(F)cccc23)nc2ccc(F)cc21
- EC50 [2]: 161 nM
- Activity (HepG2): Non-Toxic

SMILES: O=C(c1nc2ccc(F)cc2[nH]1)c1c[nH]c2c(F)cccc12
- t1/2 [7]: 30 min
- microsomal intrinsic clearance [3]: 46.5 µL/min/mg
- t1/2 [8]: 47.8 min
- Intrinsic clearance in rat liver microsomes [4]: 29.4 µL/min/mg
- Activity [9]: 90%
- AUC(0-inf) [10]: 696 ng·h/mL
- Cmax [11]: 294 ng/mL
- half-life [12]: 98.4 min
- EC50 [2]: 2.46 nM
- Activity (HepG2): Non-Toxic

SMILES: Cn1cc(C(=O)c2nc3ccc(F)cc3n2C)c2cccc(F)c21
- EC50 [2]: 1.21 nM
- Activity (HepG2): Non-Toxic

SMILES: CCCCn1cc(C(=O)c2nc3ccc(F)cc3n2C)c2cccc(F)c21
- EC50 [2]: 0.28 nM
- Activity (HepG2): Non-Toxic

SMILES: Cn1c(Cc2c[nH]c3c(F)cccc23)nc2ccc(F)cc21
- Activity [15]: Active
- Activity (HepG2): Non-Toxic

SMILES: O=C(c1nc2ccc(F)cc2[nH]1)c1c[nH]c2ccccc12
- Activity (HepG2): Non-Toxic

SMILES: Fc1ccc2nc(Cc3c[nH]c4c(F)cccc34)n(Cc3cccnc3)c2c1
- Activity (HepG2): Non-Toxic

SMILES: Fc1ccc2nc(Cc3c[nH]c4c(F)cccc34)[nH]c2c1
- t1/2 [13]: 17.5 min
- CLH [14]: 79.4 µL/min/mg
- t1/2 [7]: 7.1 min
- microsomal intrinsic clearance [3]: 194.9 µL/min/mg
- t1/2 [8]: 9.5 min
- Intrinsic clearance in rat liver microsomes [4]: 145.6 µL/min/mg
- Activity [9]: Active
- EC50 [2]: 348 nM
- Activity (HepG2): Non-Toxic

SMILES: Cn1c(C(=O)c2c[nH]c3c(F)cccc23)nc2ccccc21
- Activity [1]: Active
- Activity (HepG2): Non-Toxic

SMILES: Cn1c(C(=O)c2c[nH]c3c(F)cccc23)nc2cccc(F)c21
- Activity [1]: Active
- Activity (HepG2): Non-Toxic
